{"data": "Published values pooled from the literature", "Dihydroorotate dehydrogenase (quinone), mitochondrial": "Dihydroorotate dehydrogenase (quinone), mitochondrial (Rattus norvegicus, UniProt Q63707)", "CYP2D6": "Cytochrome P450 2D6 (CYP2D6, Homo sapiens, UniProt P10635)", "note": "Protocols differ between the studies behind these lines."}
{"SMILES": "O=C1CCC(=O)N1Cc1cc2nccc(-c3cc(Cl)cc4c3N([C@@H]3CNC5(CCC5)C3)CCC4)c2s1", "target": "Ubiquitin carboxyl-terminal hydrolase 7 (USP7, Homo sapiens, UniProt Q93009)", "assay": "binding, SPR", "measurement": "Kd", "result": "0.0001 µM"}
{"SMILES": "Cn1nc2c(=O)n(C3CC3)ccc2c1[C@](O)(c1cnc(C(F)(F)F)c(Cl)c1)C(F)(F)F", "target": "Dihydroorotate dehydrogenase (quinone), mitochondrial", "assay": "enzyme activity, inhibitor, absorbance", "measurement": "IC50", "result": "16 µM"}
{"SMILES": "Cc1nn(CCc2ccccc2)c2ncc(C(=O)NCc3cccnc3)c(Cl)c12", "target": "Prolyl endopeptidase (PREP, Homo sapiens, UniProt P48147)", "assay": "enzyme activity, inhibitor, fluorescence", "measurement": "IC50", "result": "14 µM"}
{"SMILES": "Cn1nc2c(=O)n(C3CC3)ncc2c1[C@](N)(c1ccc(C(F)(F)F)c(Cl)c1)C1CC1", "target": "Dihydroorotate dehydrogenase (quinone), mitochondrial", "assay": "enzyme activity, inhibitor, absorbance", "measurement": "IC50", "result": "6.2 µM"}
{"SMILES": "Cc1ccc2[nH]c(=O)c(CNC3CCCCC3)cc2c1", "target": "Alpha-1B adrenergic receptor (ADRA1B, Homo sapiens, UniProt P35368)", "assay": "ligand displacement in cells", "measurement": "Ki", "result": "0.155 µM"}
{"SMILES": "CCNC(=O)/C=C/c1cccc(Br)c1", "target": "Sodium-dependent neutral amino acid transporter B(0)AT1 (SLC6A19, Homo sapiens, UniProt Q695T7)", "assay": "transporter uptake, inhibitor, radiometric", "measurement": "IC50", "result": "0.84 µM"}
{"SMILES": "C=C(F)C(=O)N1CCN(c2nc(OC[C@@H]3CCCN3C)nc3c2CCN(c2cccc4cccc(Cl)c24)C3)C[C@@H]1CC#N", "target": "CYP2D6", "assay": "enzyme activity, inhibitor", "test system": "human, liver microsomes", "measurement": "Ki", "result": "26.4 µM"}
{"SMILES": "Cc1ccc(C(=O)Nc2ccc(CN3CCN(C)CC3)c(C(F)(F)F)c2)cc1C#Cc1cnc2cccnn12", "target": "Calmodulin-domain protein kinase 1, putative (Cryptosporidium parvum, UniProt A3FQ16)", "assay": "enzyme activity, inhibitor", "measurement": "IC50", "result": "> 1 µM"}
{"SMILES": "C[C@@H]1CN(c2ccc(-c3cc(C(=O)NCCCNC(=O)/C=C/c4[nH]cc(C(=O)N[C@@H](CC(N)=O)c5ccc(F)c(Cl)c5)c4-c4ccc(Cl)cc4F)ccc3F)cc2NC(=O)c2c[nH]c(=O)cc2C(F)(F)F)C[C@H](C)N1C", "target": "DDB1- and CUL4-associated factor 1 (DCAF1, Homo sapiens, UniProt Q9Y4B6)", "assay": "binding, SPR", "measurement": "Kd", "result": "0.0152 µM"}
{"SMILES": "Nc1ccccc1NC(=O)c1ccc(CNc2ccc(NC3=C(Cl)C(=O)c4cccnc4C3=O)cc2)cc1", "target": "Histone deacetylase 3 (HDAC3, Homo sapiens, UniProt O15379)", "assay": "enzyme activity, inhibitor", "measurement": "IC50", "result": "0.716 µM"}
{"SMILES": "COc1cc(O)c2c(c1)C(=O)c1cc(C)cc(O)c1C2=O", "target": "CYP2D6", "assay": "enzyme activity, inhibitor", "test system": "human, liver microsomes", "conditions": "pH 7.4", "measurement": "Ki", "result": "8.66 µM"}
{"SMILES": "Cn1nc2c(=O)n(C3CC3)ncc2c1[C@](O)(c1cnc(C(F)(F)F)c(Cl)c1)C(F)(F)F", "target": "Dihydroorotate dehydrogenase (quinone), mitochondrial", "assay": "enzyme activity, inhibitor, absorbance", "measurement": "IC50", "result": "> 30 µM"}
